Counter-ions that a name gives are not always drawn. The source made the active and inactive calls. The rule behind the calls is not given here.
Tests used:
[1] = tested on: A549; test: Cytotoxicity against human A549 cells after 72 hrs by alamar blue assay; type: functional, cell-based; conditions: A549, 72 h
Procedure, shortened: (§1)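 Cells were kept in DMEM with 10% FBS and penicillin/streptomycin at 37 °C and 5% CO2. 1000 cells/well adhered overnight, then were exposed for 72 h to a 10-point series from 100 μM to 3 nM final (1% DMSO). Alamar blue was added to 10% final for 24 h, and fluorescence was read at ex 535/em 590 nm. Triplicates were run. IC50 came from nonlinear regression, as mean ± SD of two independent experiments. Vincristine was the positive control.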

[2] = tested on: NFF; test: Cytotoxicity against human NFF cells after 72 hrs by alamar blue assay; type: cell-based; procedure, shortened: as §1
[3] = Cytotoxicity against human HEK cells after 72 hrs by alamar blue assay; type: cell-based; conditions: HEK293, 72 h; procedure, shortened: as §1
[4] = tested on: A549; test: Cytotoxicity against human A549 cells assessed as cell proliferation at 100 nM after 48 hrs by confocal microscopic analysis
[5] = tested on: PC-3; test: Cytotoxicity against human PC3 cells after 72 hrs by alamar blue assay; type: functional, cell-based; conditions: PC-3, 72 h
Procedure, shortened: (§2)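 Cells were grown in RPMI with 10% FBS and penicillin/streptomycin (37 °C, 5% CO2). Plates held 1000 cells/well and were left overnight to adhere. Compounds were given for 72 h over 10 concentrations from 100 μM to 3 nM final, with 1% DMSO. Viability was read with Alamar blue at 10% final for 24 h (fluorescence ex 535/em 590 nm). Each concentration was run in triplicate. IC50 was fitted by nonlinear regression, as mean ± SD of two experiments. Vincristine served as positive control.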

[6] = tested on: LNCaP; test: Cytotoxicity against human LNCAP cells after 72 hrs by alamar blue assay; type: functional, cell-based; procedure, shortened: as §2
[7] = tested on: A549; test: Cytotoxicity against human A549 cells assessed as cell index at 100 nM after 72 hrs by alamar blue assay; type: functional, cell-based; conditions: in the assay text read “xCelligence impedance assay” for “alamar blue assay”
Procedure, shortened: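 Real-time impedance (cell index) was recorded on an xCelligence system. A549 cells were seeded at 4000/well, settled 30 min at room temperature, then recorded at 37 °C, 5% CO2. Next day, half the medium was swapped for medium holding 2× compound. Vehicle was 1% DMSO. Runs were in triplicate, in two independent experiments. Readings were taken every minute for 2 h, then hourly to 72 h.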

[8] = tested on: HeLa; test: Cytotoxicity against human HeLa cells after 72 hrs by alamar blue assay; type: functional, cell-based; procedure, shortened: as §2

| Structure (SMILES) | IC50 [1] | IC50 [2] | IC50 [3] | Activity [4] | IC50 [5] | IC50 [6] | Activity [7] | IC50 [8] |
| --- | --- | --- | --- | --- | --- | --- | --- | --- |
| CCC(C)C[C@@H](C)[C@@H](O)[C@@H](C)C(=O)N[C@@H](CC(N)=O)C(=O)N[C@@H](CCCNC(=N)N)[C@@H](O)[C@@H](O)C(=O)NC(C(=O)N[C@H]1C(=O)N[C@H]([C@H](C)O)C(=O)N[C@H](CCCNC(=N)N)C(=O)N[C@@H](CC(C)C)C(=O)N(C)[C@@H](CCC(N)=O)C(=O)N[C@H]([C@H](OC)c2ccc(O)cc2)C(=O)N2CCCC[C@H]2C(=O)O[C@@H]1C)C(C)C(C)C(N)=O (relative stereo) | 0.091 µM | 0.15 µM | 0.088 µM | inactive | 0.13 µM | 0.11 µM | inactive | 0.21 µM |
| CO[C@H](c1ccc(O)cc1)[C@H]1NC(=O)[C@H](CCC(=O)O)N(C)C(=O)[C@H](CC(C)C)NC(=O)[C@@H](CCCNC(=N)N)NC(=O)[C@@H]([C@H](C)O)NC(=O)[C@H](NC(=O)C(NC(=O)[C@H](O)[C@H](O)[C@H](CCCNC(=N)N)NC(=O)[C@H](CC(N)=O)NC(=O)[C@H](C)[C@H](O)[C@H](C)CC(C)C)C(C)C(C)C(N)=O)[C@@H](C)OC(=O)[C@@H]2CCCCN2C1=O (relative stereo) | 0.131 µM | 0.26 µM | 0.16 µM |  | 0.11 µM | 0.19 µM |  | 0.17 µM |
| CC[C@]1(O)C[C@H]2CN(CCc3c([nH]c4ccccc34)[C@@](C(=O)OC)(c3cc4c(cc3OC)N(C=O)[C@H]3[C@@](O)(C(=O)OC)[C@H](OC(C)=O)[C@]5(CC)C=CCN6CC[C@]43[C@@H]65)C2)C1 [VINCRISTINE SULFATE] | 0.02 µM | 0.017 µM | 0.031 µM |  | 0.015 µM | 0.0061 µM |  | 0.036 µM |
| CO[C@H](c1ccc(O)cc1)[C@H]1NC(=O)[C@H](CCC(N)=O)N(C)C(=O)[C@H](CC(C)C)NC(=O)[C@@H](CCCNC(=N)N)NC(=O)[C@@H]([C@H](C)O)NC(=O)[C@H](NC(=O)C(NC(=O)[C@H](O)[C@H](O)[C@H](CCCNC(=N)N)NC(=O)[C@H](CC(N)=O)NC(=O)[C@H](C)[C@H](O)[C@H](C)CC(C)C)C(C)C(C)C(N)=O)[C@@H](C)OC(=O)[C@@H]2CCCCN2C1=O (relative stereo) | 0.13 µM | 0.37 µM | 0.2 µM |  | 0.17 µM | 0.23 µM |  | 0.11 µM |

From ChEMBL document CHEMBL2203019, “Cytotoxic cyclic depsipeptides from the Australian marine sponge Neamphius huxleyi” (J Nat Prod, 2012)
